Measurements reported in ChEMBL document CHEMBL3124808, “C-peptide inhibitors of Ebola virus glycoprotein-mediated cell entry: effects of conjugation to cholesterol and side chain-side chain crosslinking” (Bioorg Med Chem Lett, 2013).
Calls of active or inactive are those of the source. The rule behind the calls is not given here. Where a SMILES comes first, the peptide text is derived from it. The star is where a group is joined. X1 = CC(C)CCC[C@@H](C)[C@H]1CC[C@H]2[C@@H]3CC=C4C[C@@H](OC(=O)C*)CC[C@]4(C)[C@H]3CC[C@]12C

Columns and labels:
Type in all cases: cell-based
[1] = target: T1, Envelope glycoprotein (Zaire ebolavirus (strain Mayinga-76) (ZEBOV) (Zaire Ebola virus)) (UniProt Q05320); experiment: Inhibition of Vesicular stomatitis virus particle bearing EBOV glycoprotein-mediated viral entry in African green monkey Vero cells incubated for 1 hr prior to viral addition measured after 1 hr by fluorescence microscopy relative to control
T1 sequence (whole entry): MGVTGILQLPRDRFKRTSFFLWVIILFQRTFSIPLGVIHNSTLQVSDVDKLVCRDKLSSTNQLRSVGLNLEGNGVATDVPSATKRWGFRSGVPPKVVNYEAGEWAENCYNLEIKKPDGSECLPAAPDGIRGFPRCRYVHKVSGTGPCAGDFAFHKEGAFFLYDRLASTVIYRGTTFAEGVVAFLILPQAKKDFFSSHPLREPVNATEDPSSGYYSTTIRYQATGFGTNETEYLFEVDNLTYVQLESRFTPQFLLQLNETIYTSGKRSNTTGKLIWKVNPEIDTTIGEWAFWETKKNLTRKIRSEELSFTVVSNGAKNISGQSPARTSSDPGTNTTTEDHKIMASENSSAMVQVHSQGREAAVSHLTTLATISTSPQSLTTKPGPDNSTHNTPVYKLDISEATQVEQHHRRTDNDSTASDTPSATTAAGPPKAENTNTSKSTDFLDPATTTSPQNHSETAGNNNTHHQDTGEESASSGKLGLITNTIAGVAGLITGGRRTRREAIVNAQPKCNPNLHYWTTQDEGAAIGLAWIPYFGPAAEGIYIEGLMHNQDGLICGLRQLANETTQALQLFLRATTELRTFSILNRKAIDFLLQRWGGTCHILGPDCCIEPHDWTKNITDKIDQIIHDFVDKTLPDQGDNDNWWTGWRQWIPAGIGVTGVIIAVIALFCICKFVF
In short: (§1)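 Vero host cells were infected with VSV particles bearing the EBOV glycoprotein in place of G, with a matrix protein–eGFP fusion. Primary infection events were quantified by fluorescence confocal microscopy, and inhibition was expressed as fold or percent reduction in infection versus control.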

Vero [2] = experiment: Inhibition of Vesicular stomatitis virus envelope glycoprotein G-mediated viral entry in African green monkey Vero cells at >10 uM incubated for 1 hr prior to viral addition measured after 1 hr by fluorescence microscopy relative to control
Vero [3] = experiment: Inhibition of Vesicular stomatitis virus envelope glycoprotein G-mediated viral entry in African green monkey Vero cells at 10 uM incubated for 1 hr prior to viral addition measured after 1 hr by fluorescence microscopy relative to control
[4] = target: T1, Envelope glycoprotein (Zaire ebolavirus (strain Mayinga-76) (ZEBOV) (Zaire Ebola virus)); experiment: Inhibition of Vesicular stomatitis virus particle bearing EBOV glycoprotein-mediated viral entry in African green monkey Vero cells at 40 uM incubated for 1 hr prior to viral addition measured after 1 hr by fluorescence microscopy relative to control; in short: as §1
[5] = target: T1, Envelope glycoprotein (Zaire ebolavirus (strain Mayinga-76) (ZEBOV) (Zaire Ebola virus)); experiment: Inhibition of Vesicular stomatitis virus particle bearing EBOV glycoprotein-mediated viral entry in African green monkey Vero cells at 20 uM incubated for 1 hr prior to viral addition measured after 1 hr by fluorescence microscopy relative to control; in short: as §1
Vero [6] = experiment: Cytotoxicity against African green monkey Vero cells at 30 to 40 uM by Cyto Tox Glo assay; details: chlorocebus sabaeus
In short: (§2)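 Vero cells exposed to peptide were scored for tolerance by visual inspection and by a commercial cell viability assay.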

Vero [7] = experiment: Cytotoxicity against African green monkey Vero cells at 40 uM by Cyto Tox Glo assay; details: chlorocebus sabaeus; in short: as §2
[8] = target: T1, Envelope glycoprotein (Zaire ebolavirus (strain Mayinga-76) (ZEBOV) (Zaire Ebola virus)); experiment: Inhibition of Vesicular stomatitis virus particle bearing EBOV glycoprotein-mediated viral entry in African green monkey Vero cells at 75 uM incubated for 1 hr prior to viral addition measured after 1 hr by fluorescence microscopy relative to control
Vero [9] = experiment: Cytotoxicity against African green monkey Vero cells at >15 uM by Cyto Tox Glo assay; details: chlorocebus sabaeus
Vero [10] = experiment: Inhibition of Vesicular stomatitis virus envelope glycoprotein G-mediated viral entry in African green monkey Vero cells incubated for 1 hr prior to viral addition measured after 1 hr by fluorescence microscopy relative to control
[11] = target: T1, Envelope glycoprotein (Zaire ebolavirus (strain Mayinga-76) (ZEBOV) (Zaire Ebola virus)); experiment: Inhibition of Vesicular stomatitis virus particle bearing EBOV glycoprotein-mediated viral entry in African green monkey Vero cells at >20 uM incubated for 1 hr prior to viral addition measured after 1 hr by fluorescence microscopy relative to control; in short: as §1
Vero [12] = experiment: Inhibition of Vesicular stomatitis virus envelope glycoprotein G-mediated viral entry in African green monkey Vero cells at 40 uM incubated for 1 hr prior to viral addition measured after 1 hr by fluorescence microscopy relative to control

In the case of `CC(C)CCC[C@@H](C)[C@H]1CC[C@H]2[C@@H]3CC=C4C[C@@H](O)CC[C@]4(C)[C@H]3CC[C@]12C`, the inhibition [1] was “Active”.

In the case of `CC[C@H](C)[C@H](N)C(=O)N[C@@H](CCC(=O)O)C(=O)N1CCC[C@H]1C(=O)N[C@@H](Cc1cnc[nH]1)C(=O)N[C@@H](CC(=O)O)C(=O)N[C@@H](Cc1c[nH]c2ccccc12)C(=O)N[C@H](C(=O)N[C@@H](CCCCN)C(=O)N[C@@H](CC(N)=O)C(=O)N[C@H](C(=O)N[C@H](C(=O)N[C@@H](CC(=O)O)C(=O)N[C@@H](CCCCN)C(=O)N[C@H](C(=O)N[C@@H](CC(=O)O)C(=O)N[C@@H](CCC(N)=O)C(=O)N[C@H](C(=O)N[C@H](C(=O)N[C@@H](Cc1cnc[nH]1)C(=O)N[C@@H](CC(=O)O)C(=O)N[C@@H](Cc1ccccc1)C(=O)N[C@H](C(=O)N[C@@H](CC(=O)O)C(=O)N[C@@H](CCCCN)C(=O)NCC(=O)N[C@@H](CO)C(=O)NCC(=O)N[C@@H](CCCCN)C(=O)N[C@@H](CCCCN)C(=O)N[C@@H](CCCCN)C(=O)N[C@@H](CCCCN)C(=O)N[C@@H](CSCC(=O)O[C@H]1CC[C@@]2(C)C(=CC[C@H]3[C@@H]4CC[C@H]([C@H](C)CCCC(C)C)[C@@]4(C)CC[C@@H]32)C1)C(=O)O)C(C)C)[C@@H](C)CC)[C@@H](C)CC)[C@@H](C)CC)[C@H](C)O)[C@@H](C)CC)[C@@H](C)O`, the inhibition (Vero [2]) was > 99%, the inhibition (Vero [3]) was 90% and the Ratio [4] was 1000. The inhibition [5] was “Active” and the Activity (Vero [6]) was 20%.

In the case of `CC[C@H](C)[C@H](NC(=O)CNC(=O)[C@H](CO)NC(=O)CNC(=O)[C@H](CCCCN)NC(=O)[C@H](CCCCN)NC(=O)[C@H](CCCCN)NC(=O)[C@H](CCCCN)NC(=O)[C@@H](N)CSCC(=O)O[C@H]1CC[C@@]2(C)C(=CC[C@H]3[C@@H]4CC[C@H]([C@H](C)CCCC(C)C)[C@@]4(C)CC[C@@H]32)C1)C(=O)N[C@@H](CCC(=O)O)C(=O)N1CCC[C@H]1C(=O)N[C@@H](Cc1cnc[nH]1)C(=O)N[C@@H](CC(=O)O)C(=O)N[C@@H](Cc1c[nH]c2ccccc12)C(=O)N[C@H](C(=O)N[C@@H](CCCCN)C(=O)N[C@@H](CC(N)=O)C(=O)N[C@H](C(=O)N[C@H](C(=O)N[C@@H](CC(=O)O)C(=O)N[C@@H](CCCCN)C(=O)N[C@H](C(=O)N[C@@H](CC(=O)O)C(=O)N[C@@H](CCC(N)=O)C(=O)N[C@H](C(=O)N[C@H](C(=O)N[C@@H](Cc1cnc[nH]1)C(=O)N[C@@H](CC(=O)O)C(=O)N[C@@H](Cc1ccccc1)C(=O)N[C@H](C(=O)N[C@@H](CC(=O)O)C(=O)N[C@@H](CCCCN)C(=O)O)C(C)C)[C@@H](C)CC)[C@@H](C)CC)[C@@H](C)CC)[C@@H](C)O)[C@@H](C)CC)[C@@H](C)O`, the inhibition (Vero [2]) was > 99%, the inhibition (Vero [3]) was 90% and the Ratio [4] was 1000. For the same molecule, the Activity (Vero [7]) was 20% and the inhibition [5] was “Active”.

`CC[C@H](C)[C@H](NC(=O)CNC(=O)[C@H](CO)NC(=O)CNC(=O)[C@H](CCCNC(=N)N)NC(=O)[C@H](CCCNC(=N)N)NC(=O)[C@H](CCCNC(=N)N)NC(=O)[C@H](CCC(N)=O)NC(=O)[C@H](CCCNC(=N)N)NC(=O)[C@H](CCCNC(=N)N)NC(=O)[C@H](CCCCN)NC(=O)[C@H](CCCCN)NC(=O)[C@H](CCCNC(=N)N)NC(=O)CNC(=O)[C@@H](N)Cc1ccc(O)cc1)C(=O)N[C@@H](CCC(=O)O)C(=O)N1CCC[C@H]1C(=O)N[C@@H](Cc1cnc[nH]1)C(=O)N[C@@H](CC(=O)O)C(=O)N[C@@H](Cc1c[nH]c2ccccc12)C(=O)N[C@H](C(=O)N[C@@H](CCCCN)C(=O)N[C@@H](CC(N)=O)C(=O)N[C@H](C(=O)N[C@H](C(=O)N[C@@H](CC(=O)O)C(=O)N[C@@H](CCCCN)C(=O)N[C@H](C(=O)N[C@@H](CC(=O)O)C(=O)N[C@@H](CCC(N)=O)C(=O)N[C@H](C(=O)N[C@H](C(=O)N[C@@H](Cc1cnc[nH]1)C(=O)N[C@@H](CC(=O)O)C(=O)N[C@@H](Cc1ccccc1)C(=O)N[C@H](C(=O)N[C@@H](CC(=O)O)C(=O)N[C@@H](CCCCN)C(=O)O)C(C)C)[C@@H](C)CC)[C@@H](C)CC)[C@@H](C)CC)[C@@H](C)O)[C@@H](C)CC)[C@@H](C)O` showed an inhibition [8] of 99%.

In the case of `CC[C@H](C)[C@H](NC(=O)CNC(=O)[C@H](CO)NC(=O)CNC(=O)[C@H](CCCNC(=N)N)NC(=O)[C@H](CCCNC(=N)N)NC(=O)[C@H](CCCNC(=N)N)NC(=O)[C@H](CCC(N)=O)NC(=O)[C@H](CCCNC(=N)N)NC(=O)[C@H](CCCNC(=N)N)NC(=O)[C@H](CCCCN)NC(=O)[C@H](CCCCN)NC(=O)[C@H](CCCNC(=N)N)NC(=O)CNC(=O)[C@H](Cc1ccc(O)cc1)NC(C)=O)C(=O)N[C@@H](CCC(=O)O)C(=O)N1CCC[C@H]1C(=O)N[C@@H](Cc1cnc[nH]1)C(=O)N[C@@H](CC(=O)O)C(=O)N[C@@H](Cc1c[nH]c2ccccc12)C(=O)N[C@H](C(=O)N[C@@H](CCCCN)C(=O)N[C@@H](CC(N)=O)C(=O)N[C@H](C(=O)N[C@H](C(=O)N[C@H]1CSCC(=O)NCCC[C@H](C(=O)N[C@@H](CCC(N)=O)C(=O)N[C@H](C(=O)N[C@H](C(=O)N[C@@H](Cc2cnc[nH]2)C(=O)N[C@@H](CC(=O)O)C(=O)N[C@@H](Cc2ccccc2)C(=O)N[C@H](C(=O)N[C@@H](CC(=O)O)C(=O)N[C@@H](CCCCN)C(=O)O)C(C)C)[C@@H](C)CC)[C@@H](C)CC)NC(=O)[C@H]([C@@H](C)CC)NC(=O)[C@H](CCCCN)NC1=O)[C@@H](C)O)[C@@H](C)CC)[C@@H](C)O`, the Activity (Vero [9]) was “Toxic”, the inhibition [1] was “Active” and the inhibition (Vero [10]) was “Active”.

In the case of `CC(C)CCC[C@@H](C)[C@H]1CC[C@H]2[C@@H]3CC=C4C[C@@H](OC(=O)CSC[C@H](NC(=O)CNC(=O)[C@H](CO)NC(=O)CNC(=O)[C@H](CCCCN)NC(=O)[C@H](CCCCN)NC(=O)[C@H](CCCCN)NC(=O)[C@@H](N)CCCCN)C(=O)O)CC[C@]4(C)[C@H]3CC[C@]12C` (H-KKKKGSGC(X1)-OH), the inhibition [5] was “Active” and the inhibition [11] was > 90%.

`CC[C@H](C)[C@H](NC(=O)CNC(=O)[C@H](CO)NC(=O)CNC(=O)[C@H](CCCNC(=N)N)NC(=O)[C@H](CCCNC(=N)N)NC(=O)[C@H](CCCNC(=N)N)NC(=O)[C@H](CCC(N)=O)NC(=O)[C@H](CCCNC(=N)N)NC(=O)[C@H](CCCNC(=N)N)NC(=O)[C@H](CCCCN)NC(=O)[C@H](CCCCN)NC(=O)[C@H](CCCNC(=N)N)NC(=O)CNC(=O)[C@H](Cc1ccc(O)cc1)NC(C)=O)C(=O)N[C@@H](CCC(=O)O)C(=O)N1CCC[C@H]1C(=O)N[C@@H](Cc1cnc[nH]1)C(=O)N[C@@H](CC(=O)O)C(=O)N[C@@H](Cc1c[nH]c2ccccc12)C(=O)N[C@H](C(=O)N[C@@H](CCCCN)C(=O)N[C@H]1CSCC(=O)NCCC[C@@H](C(=O)N[C@@H](CCCCN)C(=O)N[C@H](C(=O)N[C@@H](CC(=O)O)C(=O)N[C@@H](CCC(N)=O)C(=O)N[C@H](C(=O)N[C@H](C(=O)N[C@@H](Cc2cnc[nH]2)C(=O)N[C@@H](CC(=O)O)C(=O)N[C@@H](Cc2ccccc2)C(=O)N[C@H](C(=O)N[C@@H](CC(=O)O)C(=O)N[C@@H](CCCCN)C(=O)O)C(C)C)[C@@H](C)CC)[C@@H](C)CC)[C@@H](C)CC)NC(=O)[C@H]([C@@H](C)O)NC(=O)[C@H]([C@@H](C)CC)NC1=O)[C@@H](C)O` was tested, and the inhibition [4] was 99%, the Activity (Vero [7]) was “Non-toxic” and the inhibition (Vero [12]) was 80%.
